The values that follow come from the array DNA melting data of Ke et al. (doi:10.1101/2024.01.08.574731).

Data set [1] in a line: melting temperature; fluorescence melt of hairpins on a sequencing array, two-state fit, raised by 9.35 °C to match UV melts. The conditions noted are these: sodium 0.088 M. The procedure, abridged:
(§1)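 Melting temperature and folding enthalpy were obtained by bootstrapped two-state fitting. Fits used Cy3 fluorescence of library hairpins with annealed Cy3 and quencher oligos on a sequenced MiSeq flow cell, imaged in 50 mM Na-HEPES pH 8.0, 25 mM NaCl in 2.5 °C steps up to 60 °C and normalised to pre-quench Cy3 and control constructs. Four replicates were combined by inverse-variance weighting, and fitted temperatures were raised by 9.35 °C to match UV melts.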

A short description of data set [2]: folding enthalpy; higher = less favourable; fluorescence melt of hairpins on a sequencing array, two-state fit. The conditions noted are these: sodium 0.088 M. The procedure, abridged:
as §1

Take GATCTGGCGTCAGATC ((((((....)))))): in data set [1], the Tm was 50.9 °C. Besides, in data set [2], the folding enthalpy was -31.8 kcal/mol.
Consider GATCTGGCTGCAGATC ((((((....)))))), for which, in data set [1], the Tm came out at 50 °C. For the same sequence, the folding enthalpy in data set [2] is -36.3 kcal/mol.
For GATCTGGGAAACCAGACC (.(((((....))))).) the same measures were 38.5 °C and -16.1 kcal/mol.
For GATCTGGGAAACTGGATC ((((..(....)..)))), in that order: 35.2 °C and -26.2 kcal/mol.
For GATCTGGGCGCAGATC ((((((....)))))), in that order: 53.5 °C and -37.7 kcal/mol.
Consider GATCTGGGCTCAGATC ((((((....)))))), for which, in data set [1], the Tm was 52.8 °C. The folding enthalpy in data set [2] was -39.3 kcal/mol.
For GATCTGGTTCAGATC ((((((...)))))) the same measures were 49.9 °C and -36.5 kcal/mol.
For GATCTGGTTCCAGATC ((((((....)))))) the same measures were 53.5 °C and -47.1 kcal/mol.
Turning to GATCTGTACTCAGATC ((((((....)))))), in data set [1], the Tm stood at 50.2 °C. The folding enthalpy in data set [2] was -36.1 kcal/mol.
For GATCTGTCACCAGATC ((((((....)))))) the same measures were 49.4 °C and -39.4 kcal/mol.
For the sequence GATCTGTCAGCAGATC ((((((....)))))), in data set [1], the Tm was 51.7 °C. The folding enthalpy in data set [2] is -40.7 kcal/mol.
For GATCTGTTACCAGATC ((((((....)))))) the same measures were 50.5 °C and -42.4 kcal/mol.
For GATCTGTTCACAGATC ((((((....)))))), in that order: 56.9 °C and -35.1 kcal/mol.
For GATCTGTTCGCAGATC ((((((....)))))) the same measures were 53.4 °C and -47.6 kcal/mol.
GATCTGTTGCCAGATC ((((((....)))))): the Tm in data set [1] stood at 50.5 °C. In addition, in data set [2], the folding enthalpy was -36.9 kcal/mol.
For GATCTGTTGGCAGATC ((((((....)))))) the same measures were 54.2 °C and -40.3 kcal/mol.
For GATCTTAAACAAGATC ((((((....)))))) the same measures were 38.7 °C and -24.9 kcal/mol.
For GATCTTAACGAAGATC ((((((....)))))), in that order: 40 °C and -29.9 kcal/mol.
As to GATCTTAAGGAAGATC ((((((....)))))), the Tm in data set [1] came out at 39.1 °C. In addition, in data set [2], the folding enthalpy was -23.1 kcal/mol.
For GATCTTAAGTAAGATC ((((((....)))))), in that order: 42.8 °C and -25.5 kcal/mol.
For GATCTTAATTAAGATC ((((((....)))))), in that order: 44.7 °C and -32.1 kcal/mol.
For GATCTTACAGAAGATC ((((((....)))))), in that order: 38.4 °C and -31.8 kcal/mol.
Take GATCTTACCAAAGATC ((((((....)))))): in data set [1], the Tm turned out to be 44.5 °C. Further, the folding enthalpy in data set [2] is -34.6 kcal/mol.
For GATCTTACTGAAGATC ((((((....)))))), in that order: 42.2 °C and -26.9 kcal/mol.
For GATCTTAGACAAGATC ((((((....)))))), in that order: 37.3 °C and -30.2 kcal/mol.
Consider GATCTTAGGAAAGATC ((((((....)))))), for which, in data set [1], the Tm stood at 38.6 °C. In addition, in data set [2], the folding enthalpy was -26.5 kcal/mol.
Turning to GATCTTAGGAAGATC ((((((...)))))), in data set [1], the Tm worked out at 43.3 °C. Further, the folding enthalpy in data set [2] was -30.5 kcal/mol.
For GATCTTAGTAAGATC ((((((...)))))) the same measures were 42.5 °C and -27.6 kcal/mol.
For GATCTTATAAAGATC ((((((...)))))), in that order: 44 °C and -29.4 kcal/mol.
For GATCTTATAGAAGATC ((((((....)))))), in that order: 39.5 °C and -30 kcal/mol.
In the case of GATCTTATTAAAGATC ((((((....)))))), the Tm in data set [1] came to 42.8 °C. Also, the folding enthalpy in data set [2] is -30.7 kcal/mol.
For GATCTTATTAAGATC ((((((...)))))), in that order: 45 °C and -34 kcal/mol.
For GATCTTCAGAAAGATC ((((((....)))))), in that order: 41.7 °C and -29.7 kcal/mol.
For GATCTTCAGCAAGATC ((((((....)))))) the same measures were 38.9 °C and -24.6 kcal/mol.
As for GATCTTCAGTAAGATC ((((((....)))))), in data set [1], the Tm was determined as 40.7 °C. In addition, the folding enthalpy in data set [2] is -30.6 kcal/mol.
Turning to GATCTTCATTAAGATC ((((((....)))))), in data set [1], the Tm came to 41.5 °C. In data set [2], the folding enthalpy was -35.4 kcal/mol.
In the case of GATCTTCCAAAAGATC ((((((....)))))), the Tm in data set [1] worked out at 41.7 °C. Further, in data set [2], the folding enthalpy is -32 kcal/mol.
For GATCTTCCTAAAGATC ((((((....)))))) the same measures were 43.7 °C and -31.7 kcal/mol.
For GATCTTCCTGAAGATC ((((((....)))))) the same measures were 51.2 °C and -39.8 kcal/mol.
For GATCTTCCTTAAGATC ((((((....)))))), in that order: 42.1 °C and -27.8 kcal/mol.
Regarding GATCTTCGACAAGATC ((((((....)))))), the Tm in data set [1] was 38.6 °C. Further, the folding enthalpy in data set [2] is -26.7 kcal/mol.
For GATCTTCGAGAAGATC ((((((....)))))) the same measures were 50.8 °C and -42 kcal/mol.
For GATCTTCGATAAGATC ((((((....)))))), in that order: 40.2 °C and -24.7 kcal/mol.
For GATCTTCGCCAAGATC ((((((....)))))) the same measures were 42 °C and -33.7 kcal/mol.
As for GATCTTCGGGAAGATC ((((((....)))))), in data set [1], the Tm is 49.5 °C. The folding enthalpy in data set [2] was -36.2 kcal/mol.
For GATCTTCGGTAAGATC ((((((....)))))), in that order: 41.3 °C and -34 kcal/mol.
For GATCTTCTCAAAGATC ((((((....)))))) the same measures were 45.2 °C and -33.4 kcal/mol.
For GATCTTCTCCAAGATC ((((((....)))))), in that order: 41.1 °C and -29.8 kcal/mol.
For GATCTTCTCGAAGATC ((((((....)))))), the Tm in data set [1] was determined as 51.8 °C. Besides, the folding enthalpy in data set [2] is -39 kcal/mol.
For GATCTTCTTCAAGATC ((((((....)))))) the same measures were 43.5 °C and -27.7 kcal/mol.
For GATCTTCTTGAAGATC ((((((....)))))) the same measures were 54 °C and -48 kcal/mol.
Turning to GATCTTGACAAGATC ((((((...)))))), the Tm in data set [1] came to 46.1 °C. Further, in data set [2], the folding enthalpy is -38.6 kcal/mol.
For GATCTTGACCAAGATC ((((((....)))))), in that order: 49.3 °C and -38.3 kcal/mol.
For GATCTTGACTAAGATC ((((((....)))))), in that order: 49 °C and -44 kcal/mol.
Turning to GATCTTGAGCAAGATC ((((((....)))))), the Tm in data set [1] was determined as 44.4 °C. The folding enthalpy in data set [2] was -33.5 kcal/mol.
For GATCTTGCCGAAGATC ((((((....)))))) the same measures were 46.1 °C and -28.1 kcal/mol.
For GATCTTGCGAAGATC ((((((...)))))) the same measures were 42.8 °C and -23.7 kcal/mol.
For GATCTTGGAAACAAGATC (((((((....))))))), in that order: 55.9 °C and -42.3 kcal/mol.
For the sequence GATCTTGGTGAAGATC ((((((....)))))), the Tm in data set [1] stood at 45.4 °C. Further, the folding enthalpy in data set [2] is -27.2 kcal/mol.
For GATCTTGTCGAAGATC ((((((....)))))) the same measures were 46.4 °C and -27.4 kcal/mol.
For GATCTTGTCTAAGATC ((((((....)))))) the same measures were 48.4 °C and -40.6 kcal/mol.
On to GATCTTGTGAAAGATC ((((((....)))))), for which the Tm in data set [1] came to 51.2 °C. Besides, the folding enthalpy in data set [2] is -37.3 kcal/mol.
Consider GATCTTTAATAAGATC ((((((....)))))), for which the Tm in data set [1] amounted to 40.9 °C. In addition, in data set [2], the folding enthalpy was -31.1 kcal/mol.
For GATCTTTATAAAGATC ((((((....)))))), in that order: 45.5 °C and -38.4 kcal/mol.
For GATCTTTCACAAGATC ((((((....)))))), in that order: 43.1 °C and -30.5 kcal/mol.
For GATCTTTCCCAAGATC ((((((....)))))) the same measures were 42.6 °C and -33.4 kcal/mol.
Consider GATCTTTCCGAAGATC ((((((....)))))), for which the Tm in data set [1] was 46.4 °C. Also, the folding enthalpy in data set [2] was -33.1 kcal/mol.
Regarding GATCTTTCGTAAGATC ((((((....)))))), in data set [1], the Tm came to 44.4 °C. Further, in data set [2], the folding enthalpy was -30.6 kcal/mol.
For GATCTTTTGAAAGATC ((((((....)))))) the same measures were 44.7 °C and -28.3 kcal/mol.
Take GATCTTTTGTAAGATC ((((((....)))))): the Tm in data set [1] is 44.2 °C. The folding enthalpy in data set [2] was -31.1 kcal/mol.
Take GATGACCGAAAGGTAATC (((.(((....))).))): the Tm in data set [1] stood at 47.1 °C. Moreover, the folding enthalpy in data set [2] was -23.4 kcal/mol.
For the sequence GATGACCGAAAGGTATC (((.(((....)))))), the Tm in data set [1] turned out to be 34.7 °C. In addition, the folding enthalpy in data set [2] was -16.6 kcal/mol.
For GATGACCGAAAGGTGATC (((.(((....))).))), in that order: 47.7 °C and -26.9 kcal/mol.
Turning to GATGACGAAAGTCACATC ((((((....)))..))), in data set [1], the Tm was 29.2 °C. The folding enthalpy in data set [2] is -8.72 kcal/mol.
For GATGACGAAAGTCGAATC ((((((....)))..))), in that order: 33 °C and -13.7 kcal/mol.
For GATGACGAAAGTCGATC ((((((....))).))) the same measures were 45.2 °C and -18.8 kcal/mol.
